High-throughput results (PubChem)
Hits are enriched below; roughly 2.3% of the tested compounds scored in any of these assays.
TRPC6 act = activates the mouse TRPC6 cation channel | B-score at 10 µM | Q61143 | HEK293-TRPC6 membrane potential dye fluorescence; active compounds read high | 310,000 compounds, 0.13% hits | AID 2550;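 active = B-score of the integrated fluorescence ratio above library mean plus 3 SD, and starting fluorescence ratio within library mean plus 5 SD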;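 also: higher score means more depolarization so channel activation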
TRPC4 agonist = TRPC4 (mouse) channel activation. Q9QUQ5. HEK293 TRPC4beta/mu-opioid, Fluo4 calcium fluorescence; active compounds read high. B-score at 10 µM. 310,000 compounds, 0.49% hits. AID 2237;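 active = B-score above 5 SD of library B-scores, and initial fluorescence ratio not above library mean plus 5 SD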;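 also: positive B-score marks a calcium rise read as TRPC4 activation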
Target sequence (Q9QUQ5 whole entry, looked up): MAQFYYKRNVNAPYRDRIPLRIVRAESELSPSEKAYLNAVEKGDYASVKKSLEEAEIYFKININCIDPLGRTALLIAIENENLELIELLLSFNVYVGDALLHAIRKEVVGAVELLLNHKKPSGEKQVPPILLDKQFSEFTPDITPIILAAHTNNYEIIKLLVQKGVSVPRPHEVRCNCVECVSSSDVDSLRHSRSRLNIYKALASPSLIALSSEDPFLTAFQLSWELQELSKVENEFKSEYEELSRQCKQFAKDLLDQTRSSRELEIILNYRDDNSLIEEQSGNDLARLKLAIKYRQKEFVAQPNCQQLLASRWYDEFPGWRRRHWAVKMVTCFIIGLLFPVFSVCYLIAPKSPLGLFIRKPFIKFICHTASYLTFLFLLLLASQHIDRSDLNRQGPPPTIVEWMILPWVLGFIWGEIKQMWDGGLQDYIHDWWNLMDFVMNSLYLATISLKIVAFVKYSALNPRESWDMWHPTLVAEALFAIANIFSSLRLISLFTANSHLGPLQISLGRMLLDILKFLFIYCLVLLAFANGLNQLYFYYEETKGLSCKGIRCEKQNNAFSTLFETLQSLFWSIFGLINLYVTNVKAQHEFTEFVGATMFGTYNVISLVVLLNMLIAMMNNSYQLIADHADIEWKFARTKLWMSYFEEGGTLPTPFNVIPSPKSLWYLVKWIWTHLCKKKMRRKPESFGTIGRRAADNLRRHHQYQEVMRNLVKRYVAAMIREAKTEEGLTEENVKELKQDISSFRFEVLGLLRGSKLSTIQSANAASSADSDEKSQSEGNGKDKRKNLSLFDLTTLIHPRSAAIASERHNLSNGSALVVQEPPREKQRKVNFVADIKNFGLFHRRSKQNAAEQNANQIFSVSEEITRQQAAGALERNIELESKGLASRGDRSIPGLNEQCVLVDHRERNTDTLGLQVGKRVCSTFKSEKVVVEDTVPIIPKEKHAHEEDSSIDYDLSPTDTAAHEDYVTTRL
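Test system: HEK293 cells stably co-expressing mouse TRPC4beta and mu-opioid receptor | Schedule: Fluo4 dye loading 45 min at room temperature, 110 s recording | Measured by: Kinetic Fluo4 calcium fluorescence, 5 s baseline at 1 Hz | Evaluation: B score of integrated ratio | Controls: Buffer (low) and maximal DAMGO (high)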
TRPC4 inh = TRPC4 (mouse) channel inhibition; B-score at 10 µM; HEK293 TRPC4beta/mu-opioid, DAMGO-evoked Fluo4 calcium flux; active compounds read low; AID 2247; 300,000 compounds, 0.39% hits; Q9QUQ5;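 active = B-score over 3 SD under the library average, no early fluorescence shift, positive overall ratio signal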
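Test system – stable TRPC4beta/mu-opioid receptor HEK293 cells · Probe or stimulus – DAMGO, a submaximal dose followed by a maximal one · Dosing – one concentration per compound · Signal – Fluo4 calcium fluorescence by kinetic imaging, 5 s 1 Hz baseline · Evaluation – per-well B score of integrated baseline-normalized Fluo4 ratio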
TRPC4 potent = TRPC4 (mouse) allosteric potentiation; 310,000 compounds, 0.42% hits; Q9QUQ5; B-score at 10 µM; HEK293 TRPC4beta/mu-opioid, DAMGO EC20, Fluo-4 Ca2+ flux; active compounds read high; AID 2227;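 active = B-score of calcium response area above 5 SD of library B-scores, with initial fluorescence ratio within 5 SD of library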;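 also: B-score of integrated fluorescence ratio over time as area under calcium response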
TRPC6 inhibitor = blocks the mouse TRPC6 cation channel; AID 2553; 310,000 compounds, 1.1% hits; HEK293-TRPC6, membrane potential dye, ACh-evoked depolarization; active compounds read low; B-score at 10 µM;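 active = B-score under library mean minus 3 SD, initial fluorescence not abnormally high, positive integrated signal ratio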;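 also: B-score derived from integrated fluorescence ratio over the kinetic read; more negative B-score means stronger inhibition of depolarization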
TRPC4 spec 2 = mouse TRPC4 off-target activity of TRPC6 inhibitors, second screen. shares compounds with TRPC6 inhibitor. HEK293 TRPC4/MOR, membrane potential dye fluorescence; channel activated by saturating DAMGO dose. inhibition, % at 10 µM. 920 compounds, 42% hits. AID 2776;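 active = compounds whose fluorescence signal differed from control wells by over 3 SD, either direction, in both duplicate plates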
TRPC4 spec = selectivity of TRPC6 inhibitors: effect on mouse TRPC4. shares compounds with TRPC6 inhibitor. HEK293 TRPC4/mu-opioid, membrane potential fluorescence. activity change, negative = inhibition, % at 10 µM. 920 compounds, 61% hits. AID 2777;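 active = rise or fall in signal beyond 3 SD of buffer-only wells in both replicate plates, either sign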;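 also: integrated kinetic ratio of fluorescence range over baseline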
HEK293 MPD ctr 2-1 = second counter-screen for TRPC6 inhibitors: parental HEK293 cells. shares compounds with TRPC6 inhibitor. parental HEK293 membrane potential dye fluorescence; maximal acetylcholine challenge after compound addition. signal change vs control, % at 10 µM. 920 compounds, 31% hits. AID 2779;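 active = membrane potential signal moving either way by over 3 SD of the maximum-effect control, in both duplicate plates, meaning non-specific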
HEK293 MPD ctr-1 = counter-screen for TRPC6 inhibitors: effect in parental HEK293 cells; shares compounds with TRPC6 inhibitor; parental HEK293 membrane potential dye fluorescence; membrane potential signal change, % at 10 µM; 920 compounds, 60% hits; AID 2780;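 active = membrane potential signal shifting up or down by more than 3 SD of buffer-only wells, on both duplicate plates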
HEK293 MPD ctr-2 = counter-screen for TRPC6 modulators: effect in parental HEK293 cells | 2,400 compounds, 51% hits | shares compounds with TRPC6 inhibitor | membrane potential dye fluorescence | membrane potential signal change, % at 10 µM | AID 488924;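 active = membrane potential signal moves up or down beyond 5 SD from buffer-only wells, on both duplicate plates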
HEK293 MPD ctr 2-2 = parental HEK293 nonspecific activity of TRPC6 modulators, second screen; membrane potential dye fluorescence; after compound, maximal acetylcholine stimulation; inhibition, % at 10 µM; 2,400 compounds, 14% hits; shares compounds with TRPC6 inhibitor; AID 488926;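 active = membrane potential signal drops by more than 5 SD from the mean control signal, in both duplicate plates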;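 also: plate controls were acetylcholine ECmax control wells for no effect and buffer only wells for full effect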
TRPC4/MOR mod = mouse TRPC4 off-target activity of TRPC6 modulators; shares compounds with TRPC6 inhibitor; HEK293 TRPC4/mu-opioid, membrane potential fluorescence; percent change from control (negative = decrease, positive = increase), % at 10 µM; 2,400 compounds, 69% hits; AID 488927;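 active = membrane potential signal moved up or down beyond 5 SD of buffer control wells, in both duplicate plates, actives on both sides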;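 also: plate controls were assay buffer wells for no effect and DAMGO maximal-effect wells for full effect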
TRPC4/MOR inh 2 = second selectivity test of TRPC6 modulators against mouse TRPC4. 2,400 compounds, 55% hits. shares compounds with TRPC6 inhibitor. inhibition, % at 10 µM. HEK293 TRPC4/mu-opioid, membrane potential dye fluorescence; stimulated with maximal-effect DAMGO. AID 488928;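 active = drop in membrane potential signal beyond 5 SD of the control wells in both duplicate plates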;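 also: TRPC4 counter screen for TRPC6 hits run under conditions tuned for TRPC6 not TRPC4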
TRPC6 block conf = confirmation of mouse TRPC6 inhibitors; inhibition, % at 10 µM; AID 488960; 3,300 compounds, 43% hits; HEK293-TRPC6, membrane potential dye, ACh-evoked depolarization; shares compounds with TRPC6 inhibitor;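 active = fluorescence ratio falls more than 5 SD below the full-stimulation control mean, in both duplicate runs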;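 also: integrated fluorescence ratio of peak minus minimum over baseline after agonist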
TRPC6 act confirm = confirmation of mouse TRPC6 activators. HEK293-TRPC6 membrane potential dye fluorescence, FDSS. shares compounds with TRPC6 inhibitor. activation, % at 10 µM. 2,800 compounds, 11% hits. AID 488961;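 active = ratio signal rise beyond 5 SD above unstimulated control wells' mean, seen in both duplicate runs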;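 also: plate controls were buffer EC0 wells for no effect and acetylcholine ECmax response for full effect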
Active calls of the source: *; i = inactive; x = no result given.

SMILES	TRPC6 act	TRPC4 agonist	TRPC4 inh	TRPC4 potent	TRPC6 inhibitor	HEK293 MPD ctr-2	HEK293 MPD ctr 2-2	TRPC4/MOR mod	TRPC4/MOR inh 2	TRPC6 block conf	TRPC6 act confirm	others
O=C(Cc1cccc(C(F)(F)F)c1)NCc1ccc(Cl)cc1	i	i	i	i	i	x	x	x	x	x	x
CC[C@H](C)[C@H](NC(=O)c1ccccc1)C(=O)NC(CC(=O)O)c1ccc(F)cc1 (stereo not given in full)	i	i	i	i	i	x	x	x	x	x	x
O=C(C1CCN(CCCc2ccccc2)CC1)N(CCc1ccccc1)Cc1ccccc1	i	i	i	i	-5.5*	110%*	i	i	86%*	68%*	x
COC(=O)N1CCN(c2ccc(Cl)c(Cl)c2)CC1	i	i	i	i	-6.3*	i	i	8.0%*	37%*	i	i
Cc1ccc(-n2nc3c(c2NC(=O)C(C)C)CS(=O)(=O)C3)cc1	i	i	i	i	-5.5*	i	i	21%*	i	i	x
CCOC(=O)c1cc2c(=O)n3ccccc3nc2n(Cc2ccccc2)c1=N	i	i	i	i	-7.9*	-146%*	i	-32%*	42%*	i	i
Cc1ccc2[nH]c(=O)c(CN(CCCN(C)C)C(=S)NCCc3ccccc3)cc2c1	i	i	i	i	i	x	x	x	x	x	x
CCOC(=O)C1CCN(Cc2cnc(NC(=O)OC)s2)CC1	i	i	i	i	i	x	x	x	x	x	x
Cc1ccccc1NC(C)C(=O)N/N=C/c1ccccc1OCc1cccc(Br)c1 (stereo not given)	i	i	i	i	-5.2*	i	i	i	i	i	i
COc1cccc(CNC(=O)CSc2nc3c(oc4ccccc43)c(=O)n2CC2CCCO2)c1 (stereo not given)	i	i	i	i	i	x	x	x	x	x	x
